Measurements gathered from unrelated publications.
Lines come from different studies, so protocols differ.
EDNRA: Endothelin-1 receptor (EDNRA, Homo sapiens, UniProt P25101)
HTR2A: 5-hydroxytryptamine receptor 2A (HTR2A, Homo sapiens, UniProt P28223)
PROC: Vitamin K-dependent protein C (PROC, Homo sapiens, UniProt P04070)
CASP6: Caspase-6 (CASP6, Homo sapiens, UniProt P55212)
PDE5A: cGMP-specific 3',5'-cyclic phosphodiesterase (PDE5A, Homo sapiens, UniProt O76074)

CC(C)N1CCC[C@H]1CNC(=O)c1cn(C2CCCC2)c(=O)c2c1c1ccccc1n2C
inhibition (EDNRA; ligand displacement; radioligand; 10 µM): 11%

OC[C@@]12C[C@@H]1[C@@H](n1cnc3c(NC(C4CCCC4)C4CCCC4)nc(Cl)cc31)[C@H](O)[C@@H]2O
inhibition (HTR2A; ligand displacement; radioligand; 10 µM): 1%

C#Cc1n[nH]c2c(-c3cn(C(C)c4ccccn4)c(=O)[nH]c3=O)cc(F)cc12 (centres unmarked)
inhibition (Cytoplasmic tyrosine-protein kinase BMX (BMX, Homo sapiens, UniProt P51813); enzyme activity; inhibitor; 1 µM): 0.9%

[H]/N=C(/N)c1ccc(NCc2nc3cc(C(=O)N(CCC(=O)O)c4ccccn4)ccc3n2C)cc1
inhibition (PROC; enzyme activity; inhibitor; 20 µM): 95%

CC(C)=CCC[C@]1(C)C=Cc2c(O)c3c(c(CC=C(C)C)c2O1)O[C@]12C(=C[C@@H]4C[C@H]1C(C)(C)O[C@@]2(C/C=C(/C)C(=O)O)C4=O)C3=O
inhibition (Histone-lysine N-methyltransferase EHMT1 (EHMT1, Homo sapiens, UniProt Q9H9B1); cell-free assay; 10 µM): -8%

Cn1cc(-c2cc(F)cc(N3CCn4c(cc5c4CCCC5)C3=O)c2CO)cc(Nc2ccc(N3CCN(C4COC4)CC3)cn2)c1=O
inhibition (Sphingosine kinase 1 (SPHK1, Homo sapiens, UniProt Q9NYA1); enzyme activity; inhibitor; 0.1 µM): 4%

N=C(N)c1ccc2cc(OC(=O)c3ccc(N=C(N)N)cc3)ccc2c1
inhibition (CASP6; enzyme activity; inhibitor; 10 µM): 4%

O=C(Nc1cccnn1)N1CCN([C@@H]2CCOc3cc(C(F)(F)F)ccc32)CC1
inhibition (PDE5A; enzyme activity; inhibitor; 20 µM): 5%

c1ccc(C(NCCNC(c2ccccc2)c2ccccc2)c2ccccc2)cc1
inhibition (PDE5A; enzyme activity; inhibitor; 10 µM): 0%

CCN(CC)CCCC[C@H](NC(=O)[C@H](CC(C)C)NC(=O)[C@H](C)NC(=O)[C@H](Cc1ccccc1)NC(=O)c1ccc(C(C)(C)C)cc1)C(=O)N[C@@H](CO)C(=O)OC
inhibition (Adenosine receptor A2a (ADORA2A, Homo sapiens, UniProt P29274); ligand displacement; radioligand; 10 µM): -2%

CCOC(=O)c1ccc(OC(=O)CCCCCNC(=N)N)cc1
inhibition (PROC; enzyme activity; inhibitor; 10 µM): 99%

C[C@H]1N=C(c2ccccc2F)c2cc(Br)ccc2-n2cnc(C(=O)O)c21
inhibition (Kappa-type opioid receptor (OPRK1, Homo sapiens, UniProt P41145); ligand displacement; radioligand; 10 µM): 52.3%

CC(C)Cn1cnc2c(N)nc3ccccc3c21
inhibition (Sigma non-opioid intracellular receptor 1 (SIGMAR1, Homo sapiens, UniProt Q99720); ligand displacement; radioligand; 10 µM): 15%

Cn1cc(-c2cccc(N3CCc4c(sc5c4CC(C)(C)C5)C3=O)c2CO)cc(Nc2ccncn2)c1=O
inhibition (Phosphatidylinositol 4-phosphate 3-kinase C2 domain-containing subunit beta (PIK3C2B, Homo sapiens, UniProt O00750); enzyme activity; inhibitor; 1 µM): -3%

COc1ccc(S(=O)(=O)N2CCCCC2)cc1C
inhibition (EDNRA; ligand displacement; radioligand; 10 µM): < 30%

CN(CCN1CCC(OC(=O)Nc2ccccc2-c2ccccc2)CC1)C(=O)c1ccc(CN2CCC(C(N)=O)CC2)cc1
inhibition (PDE5A; enzyme activity; inhibitor; 1 µM): 0%

CC(C)[C@H](NC(=O)OCc1ccccc1)C(=O)N[C@@H](CCCN=C(N)N)C(=O)N1CCC[C@H]1C(=O)N[C@@H](CCCN=C(N)N)C(=O)CF
inhibition (Mucosa-associated lymphoid tissue lymphoma translocation protein 1 (MALT1, Homo sapiens, UniProt Q9UDY8); enzyme activity; inhibitor; 0.1 µM): 97%

COCc1c(-c2cc3cc(C)cc(OC)c3s2)c2c(N)ncnn2c1CN1CCNC(=O)C1
inhibition (PDE5A; enzyme activity; inhibitor; 10 µM): 8%

CN(C)C(=O)COC(=O)Cc1ccc(OC(=O)c2ccc(NC(=N)N)cc2)cc1
inhibition (CASP6; enzyme activity; inhibitor; 10 µM): 3%

O[C@H]1[C@H](n2cnc3c(NC(C4CCCCC4)C4CCCCC4)nc(Cl)nc32)[C@H]2C[C@@]2(CCl)[C@H]1O
inhibition (HTR2A; ligand displacement; radioligand; 10 µM): 21%
